# Measurements gathered from unrelated publications.
# Each line is one published result; the experiments were not run side by side.
# Target: Serine/threonine-protein kinase PAK 3 (PAK3, Homo sapiens, UniProt O75914)
Compound,observed,mode,method,tested at,quantity,value
N[C@H]1CCN(c2nccc(-c3cnn4ncccc34)n2)C1,binding,,,1 µM,remaining binding,100%
Cc1nc(C2CCN(C(=O)c3ccc(OC(F)(F)F)cc3N)CC2)c2ncc(N3CCN(C)CC3)cc2n1,cell-free assay,,competition with immobilised ligand,1 µM,remaining binding,100%
COc1cc2ncnc(Nc3ccc(Oc4ccccc4)c(C)c3C)c2cc1OC,enzyme activity,inhibitor,,1 µM,inhibition,10%
O=C(Nc1cnn(-c2csc(C(=O)NC3COC3)c2)c1)Nc1c(F)cccc1Cl,enzyme activity,inhibitor,,5 µM,remaining activity,64.2%
CN(C)CC#Cc1ccc(OCCCc2sc(N3CCc4cccc(C(=O)Nc5nc6ccccc6s5)c4C3)nc2C(=O)O)c(F)c1,cell-free assay,,competition with immobilised ligand,1 µM,remaining binding,97%
Cc1ccc(Nc2nccc(N(C)c3ccc4c(C)n(C)nc4c3)n2)cc1S(N)(=O)=O,enzyme activity,inhibitor,,0.3 µM,inhibition,29%
O=C1NC(=O)c2cc(Nc3ccc(F)cc3)c(Nc3ccc(F)cc3)cc21,cell-free assay,,,0.5 µM,remaining signal,99.4%
N#CC1(c2ccccn2)CCN(Cc2cc(C(=O)N3CCCC3)c(=O)n3ccccc23)CC1,cell-free assay,,competition with immobilised ligand,1 µM,remaining binding,100%
Cc1sc(C(=O)NC2COC2)cc1-n1cc(NC(=O)Nc2c(F)cccc2Cl)cn1,enzyme activity,inhibitor,,10 µM,remaining activity,114%
N#CCCc1ccc2c(c1)-c1[nH]c3ccc([N+](=O)[O-])cc3c1CC(=O)N2,cell-free assay,,,0.5 µM,remaining signal,97.1%
Cc1ccc(C(=O)NCc2ccsc2)cc1C#Cc1cn(C(C)C)c2ncnc(N)c12,enzyme activity,inhibitor,,1 µM,activity vs control,78%
CNC(=O)c1cc(Oc2ccc(NC(=O)Nc3ccc(Cl)c(C(F)(F)F)c3)cc2)ccn1,enzyme activity,inhibitor,,10 µM,inhibition,74%
COc1cc(-c2cn(C3CCc4ccccc4N(CC(F)(F)F)C3=O)nn2)ccc1-n1ccc(C)n1 (stereo not drawn),cell-free assay,,competition with immobilised ligand,1 µM,remaining binding,100%
O=C1Nc2ccc(Cl)cc2C1=Cc1cc(Cl)c(O)c(Cl)c1,cell-free assay,,,0.5 µM,remaining signal,94.3%
O=C(O)c1cc(-c2ccc(C3CCNCC3)cc2)c2ccc(-c3ccc(C(F)(F)F)cc3)cc2c1,cell-free assay,,competition with immobilised ligand,1 µM,remaining binding,100%
CCCOc1ccc(OC)c(F)c1C(=O)c1ccc(C(=O)N[C@@H]2CNC[C@H]2NC(=O)c2ccc3[nH]ncc3c2)cc1,enzyme activity,inhibitor,,10 µM,remaining activity,51%
Cn1cc(Cl)c2c(Oc3c(F)cc(Nc4cc(Cl)nc(N)n4)cc3F)ccnc21,cell-free assay,,competition with immobilised ligand,0.1 µM,remaining binding,100%
COc1cc2ncnc(Nc3ccc(F)c(Cl)c3)c2cc1OCCCN1CCOCC1,cell-free assay,,,0.5 µM,remaining signal,106%
